For twelve molecules, IC50 and Activity results are on record in ChEMBL document CHEMBL1153867, “Synthesis, biological evaluation and SAR of sulfonamide 4-methoxychalcone derivatives with potential antileishmanial activity” (Eur J Med Chem, 2009).

The test system of test [1] is Leishmania braziliensis. In words: Antileishmanial activity against Leishmania braziliensis MHOM/BR/75/M2904 promastigotes after 72 hrs. In kind it is functional, organism-based. Particulars: MHOM/BR/75/M2904, 72 h. A digest of the protocol:
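Exponential-phase promastigotes at 10×10^6/ml in Schneider's medium with 5% FBS were incubated 72 h at 28 °C with compound dilutions from 100 to 1.6. Amphotericin B (31.25–1000 nM) was the positive control and 1% DMSO the negative control. Live parasites were counted in a Neubauer chamber. IC50 came from linear regression, mean ± standard error of three independent triplicate experiments.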

Test [2] relates to Trypanosoma cruzi. In words: Antitrypanosomal activity against Trypanosoma cruzi Y epimastigotes at 500 uM after 72 hrs. In kind it is functional, organism-based.
Test [3] deals with Trypanosoma cruzi. Briefly: Antitrypanosomal activity against Trypanosoma cruzi epimastigotes at 500 uM after 72 hrs.
Test [4] relates to Leishmania braziliensis. Briefly: Antileishmanial activity against Leishmania braziliensis MHOM/BR/75/M2904 amastigotes assessed as reduction in intracellular amastigote after 48 hrs. In kind it is functional, organism-based. A digest of the protocol:
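L. braziliensis axenic amastigotes were made by differentiating stationary-phase promastigotes in Schneider medium with 20% FBS, pH 6.3, at 34 °C for 72 h. J774.A1 cells were infected at 10:1 parasite:cell overnight at 34 °C in RPMI with 20% FBS. Cells were exposed to 1–100 compound for 48 h at 34 °C/5% CO2, Giemsa-stained, and 200 cells counted. Percent inhibition above 25% counted as significant.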

Molecules are shown by their SMILES. Active and inactive are the calls of the source. The calls are words filed in the database; no cut-off is given here.

The molecule `COc1ccc(NS(=O)(=O)c2cc(/C=C/C(=O)c3ccccc3)ccc2OC)cc1` showed an IC50 with Leishmania braziliensis [1] of 7.5 µM. Also, the result in the test with Trypanosoma cruzi [2] and in the test with Trypanosoma cruzi [3] was inactive.

In the test on Leishmania braziliensis [1], `CCN(CC)S(=O)(=O)c1cc(/C=C/C(=O)c2ccccc2)ccc1OC` showed a half-inhibitory concentration (IC50) of 5.6 µM. The outcome in the test with Trypanosoma cruzi [2] and in the test with Trypanosoma cruzi [3] was inactive.

As for `COc1ccc(/C=C/C(=O)c2ccccc2)cc1S(=O)(=O)N1CCOCC1`, in the test with Leishmania braziliensis [1], the IC50 stood at 5.9 µM. The outcome in the test on Trypanosoma cruzi [2] and in the test on Trypanosoma cruzi [3] was inactive.

Turning to `COc1ccc(/C=C/C(=O)c2ccccc2)cc1S(=O)(=O)N(C)C`, in the test on Leishmania braziliensis [1], inhibition was half-maximal at 8.6 µM (IC50). Further, the result in the test with Trypanosoma cruzi [2] and in the test on Trypanosoma cruzi [3] was inactive.

With `COc1ccc(/C=C/C(=O)c2ccccc2)cc1S(=O)(=O)Nc1ccc(Cl)c(Cl)c1`, half-maximal inhibition in the test on Leishmania braziliensis [1] (IC50) was put at 8.1 µM. For the same molecule, the result in the test on Trypanosoma cruzi [2] and in the test on Trypanosoma cruzi [3] was inactive.

In turn, `COc1ccc(/C=C/C(=O)c2ccccc2)cc1S(=O)(=O)Nc1ccccc1` had an IC50 in the test on Leishmania braziliensis [1] of 69 µM. Besides, the result with Trypanosoma cruzi [2] and in the test with Trypanosoma cruzi [3] was inactive.

In the test with Leishmania braziliensis [1], `N=C(N)c1ccc(OCCCCCOc2ccc(C(=N)N)cc2)cc1` yielded an IC50 of 19.6 µM.

Consider `COc1ccc(/C=C/C(=O)c2ccccc2)cc1S(=O)(=O)N1CCCC1`, for which, in the test with Leishmania braziliensis [1], inhibition was half-maximal at 13 µM (IC50). For the same molecule, the outcome with Trypanosoma cruzi [2] and in the test with Trypanosoma cruzi [3] was inactive.

For `C[C@@H]1[C@H](O)[C@@H](C)/C=C/C=C/C=C/C=C/C=C/C=C/C=C/[C@H](O[C@@H]2O[C@H](C)[C@@H](O)[C@H](N)[C@@H]2O)C[C@@H]2O[C@](O)(C[C@@H](O)C[C@@H](O)[C@H](O)CC[C@@H](O)C[C@@H](O)CC(=O)O[C@H]1C)C[C@H](O)[C@H]2C(=O)O` [AMPHOTERICIN B], half-maximal inhibition in the test on Leishmania braziliensis [1] (IC50) required 0.3 µM. This lies in the sub-micromolar range.

For the molecule `COc1ccc(/C=C/C(=O)c2ccccc2)cc1` [4-METHOXY CHALCONE], in the test on Leishmania braziliensis [1], the IC50 was 16.6 µM.

Turning to `COc1ccc(/C=C/C(=O)c2ccccc2)cc1S(=O)(=O)NCc1ccccc1`, half-maximal inhibition in the test with Leishmania braziliensis [1] (IC50) was put at 3.5 µM. The outcome in the test with Trypanosoma cruzi [2] and in the test with Trypanosoma cruzi [3] was inactive. Further, the result with Leishmania braziliensis [4] was Active.

Regarding `COc1ccc(/C=C/C(=O)c2ccccc2)cc1S(=O)(=O)Nc1ccc(Cl)cc1`, the IC50 in the test with Leishmania braziliensis [1] came to 4.6 µM. Also, the outcome in the test with Trypanosoma cruzi [2] and in the test with Trypanosoma cruzi [3] was inactive.

As a reminder, the IC50 is the concentration that gives 50% inhibition.
